Measured values from ChEMBL document CHEMBL1138195, “Highly chiral muscarinic ligands: the discovery of (2S,2'R,3'S,5'R)-1-methyl-2-(2-methyl-1,3-oxathiolan-5-yl)pyrrolidine 3-sulfoxide methyl iodide, a potent, functionally selective, M2 partial agonist” (J Med Chem, 2006).

Columns and labels:
[1] = target: Muscarinic acetylcholine receptor M3 (Homo sapiens, UniProt P20309); experiment: Binding affinity to cloned human muscarinic M3 receptor expressed in CHO cells; type: cell-based
[2] = target: T1, Muscarinic acetylcholine receptor M4 (Homo sapiens, UniProt P08173); experiment: Binding affinity to cloned human muscarinic M4 receptor expressed in CHO cells; type: cell-based
T1 sequence (P08173 whole entry): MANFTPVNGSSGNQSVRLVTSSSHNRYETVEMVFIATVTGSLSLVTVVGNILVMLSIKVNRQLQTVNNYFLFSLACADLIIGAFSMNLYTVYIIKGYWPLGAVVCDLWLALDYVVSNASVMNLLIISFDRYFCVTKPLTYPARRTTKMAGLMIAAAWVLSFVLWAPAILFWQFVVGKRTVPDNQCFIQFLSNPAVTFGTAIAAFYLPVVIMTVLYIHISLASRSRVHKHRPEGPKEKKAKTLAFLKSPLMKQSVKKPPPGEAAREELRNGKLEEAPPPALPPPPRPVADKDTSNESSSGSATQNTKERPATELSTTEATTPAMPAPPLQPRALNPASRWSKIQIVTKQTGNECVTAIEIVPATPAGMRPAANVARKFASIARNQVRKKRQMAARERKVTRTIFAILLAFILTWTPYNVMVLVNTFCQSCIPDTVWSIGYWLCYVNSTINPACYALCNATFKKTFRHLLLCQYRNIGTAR
In short: (§1)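 Membranes from CHO cells stably expressing human hm2, hm4 or hm5 receptors, at 70, 50 and 25 µg/mL protein respectively. 0.2 nM [3H]NMS displaced by unlabelled ligand for 120 min at room temperature, in 25 mM sodium phosphate with 5 mM MgCl2, pH 7.4. Rapid filtration, then scintillation counting. Mean of at least three experiments.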

[3] = target: T2, Muscarinic acetylcholine receptor M2 (Homo sapiens, UniProt P08172); experiment: Binding affinity to cloned human muscarinic M2 receptor expressed in CHO cells; type: cell-based; in short: as §1
T2 sequence (P08172 whole entry): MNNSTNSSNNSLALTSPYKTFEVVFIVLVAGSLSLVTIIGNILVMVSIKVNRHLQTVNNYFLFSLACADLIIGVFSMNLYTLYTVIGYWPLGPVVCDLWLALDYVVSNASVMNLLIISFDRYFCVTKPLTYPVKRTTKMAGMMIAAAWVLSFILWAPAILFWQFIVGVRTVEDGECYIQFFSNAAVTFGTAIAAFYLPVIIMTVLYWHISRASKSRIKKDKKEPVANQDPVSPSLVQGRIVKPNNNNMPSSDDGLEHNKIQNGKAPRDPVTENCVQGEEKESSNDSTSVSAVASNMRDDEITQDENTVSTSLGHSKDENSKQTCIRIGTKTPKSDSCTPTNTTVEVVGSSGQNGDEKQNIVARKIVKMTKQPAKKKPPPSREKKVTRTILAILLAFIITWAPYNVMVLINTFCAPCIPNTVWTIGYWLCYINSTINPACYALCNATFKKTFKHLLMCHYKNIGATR

[4] = target: T3, Muscarinic acetylcholine receptor M1 (Homo sapiens) (UniProt P11229); experiment: Agonist potency at muscarinic M1 receptor in rabbit vas deferens; type: functional, tissue-based; conditions: Oryctolagus cuniculus, target entry is the homologue from another species
T3 sequence (whole entry): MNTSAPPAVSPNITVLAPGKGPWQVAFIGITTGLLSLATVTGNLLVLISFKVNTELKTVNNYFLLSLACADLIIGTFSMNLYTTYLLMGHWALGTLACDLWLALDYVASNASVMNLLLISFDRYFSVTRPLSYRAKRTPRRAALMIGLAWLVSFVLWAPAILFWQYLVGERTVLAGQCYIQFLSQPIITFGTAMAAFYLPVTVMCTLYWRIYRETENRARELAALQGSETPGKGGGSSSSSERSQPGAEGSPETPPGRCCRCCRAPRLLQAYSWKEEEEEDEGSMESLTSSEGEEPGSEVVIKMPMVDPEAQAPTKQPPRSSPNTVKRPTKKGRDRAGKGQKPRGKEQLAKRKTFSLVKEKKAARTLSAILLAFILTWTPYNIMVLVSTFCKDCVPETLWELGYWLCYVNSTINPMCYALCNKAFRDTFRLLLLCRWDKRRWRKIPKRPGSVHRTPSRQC
In short: (§2)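 Field-stimulated (0.1 ms, 2 Hz, 10-15 V), contractions recorded isometrically after 1 h equilibration. Cumulative dose-response curves against p-Cl-McN-A-343 reference. Antagonists incubated 60 min before the repeat curve. Reported as pD2 (-log ED50) with intrinsic activity, or as pKb.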

[5] = target: T4, Muscarinic acetylcholine receptor M5 (Homo sapiens, UniProt P08912); experiment: Binding affinity to cloned human muscarinic M5 receptor expressed in CHO cells; type: cell-based; in short: as §1
T4 sequence (P08912 whole entry): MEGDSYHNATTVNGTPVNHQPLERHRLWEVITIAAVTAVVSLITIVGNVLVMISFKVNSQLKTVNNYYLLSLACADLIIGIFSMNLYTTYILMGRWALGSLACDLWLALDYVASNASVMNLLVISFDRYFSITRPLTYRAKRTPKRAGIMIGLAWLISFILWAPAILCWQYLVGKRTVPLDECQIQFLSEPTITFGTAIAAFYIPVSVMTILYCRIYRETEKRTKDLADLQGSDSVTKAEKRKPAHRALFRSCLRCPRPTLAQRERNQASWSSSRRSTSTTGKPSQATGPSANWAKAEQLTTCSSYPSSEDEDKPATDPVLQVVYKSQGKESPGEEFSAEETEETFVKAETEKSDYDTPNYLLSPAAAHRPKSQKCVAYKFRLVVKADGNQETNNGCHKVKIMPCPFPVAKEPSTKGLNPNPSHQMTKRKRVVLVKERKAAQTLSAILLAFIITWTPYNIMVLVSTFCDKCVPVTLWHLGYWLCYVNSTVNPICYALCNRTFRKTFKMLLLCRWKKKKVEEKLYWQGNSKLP

[6] = target: T5, Muscarinic acetylcholine receptor M1 (Homo sapiens, UniProt P11229); experiment: Binding affinity to cloned human muscarinic M1 receptor expressed in CHO cells; type: cell-based
T5 sequence (P11229 whole entry): T3 sequence (whole entry)

[7] = target: T3, Muscarinic acetylcholine receptor M1 (Homo sapiens); experiment: Antagonist affinity at muscarinic M1 receptor in rabbit vas deferens; type: functional, tissue-based; conditions: Oryctolagus cuniculus, target entry is the homologue from another species; in short: as §2
[8] = target: T6, Muscarinic acetylcholine receptor M2 (Homo sapiens) (UniProt P08172); experiment: Efficacy of agonist at muscarinic M2 receptor in guinea pig atrium as ratio of Ka/ED50; type: functional, tissue-based; conditions: Cavia porcellus; Cardiac atrium; target entry is the homologue from another species
T6 sequence (whole entry): T2 sequence (P08172 whole entry)
In short: (§3)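 Functional affinity constants (Ka) obtained in the atrium and ileum preparations. Full agonists: Furchgott-Bursztyn method. Partial agonists: Waud method, comparing their concentration-response curves with arecaidine propargyl ester, with equieffective concentrations read graphically. Ka was then related to ED50.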

[9] = target: Muscarinic acetylcholine receptor M3 (Cavia porcellus) (UniProt Q8VH26); experiment: Efficacy of agonist at muscarinic M3 receptor in guinea pig ileum as ratio of Ka/ED50; type: functional, tissue-based; in short: as §3
Sequence of Muscarinic acetylcholine receptor M3 (Cavia porcellus) (Q8VH26 1-587): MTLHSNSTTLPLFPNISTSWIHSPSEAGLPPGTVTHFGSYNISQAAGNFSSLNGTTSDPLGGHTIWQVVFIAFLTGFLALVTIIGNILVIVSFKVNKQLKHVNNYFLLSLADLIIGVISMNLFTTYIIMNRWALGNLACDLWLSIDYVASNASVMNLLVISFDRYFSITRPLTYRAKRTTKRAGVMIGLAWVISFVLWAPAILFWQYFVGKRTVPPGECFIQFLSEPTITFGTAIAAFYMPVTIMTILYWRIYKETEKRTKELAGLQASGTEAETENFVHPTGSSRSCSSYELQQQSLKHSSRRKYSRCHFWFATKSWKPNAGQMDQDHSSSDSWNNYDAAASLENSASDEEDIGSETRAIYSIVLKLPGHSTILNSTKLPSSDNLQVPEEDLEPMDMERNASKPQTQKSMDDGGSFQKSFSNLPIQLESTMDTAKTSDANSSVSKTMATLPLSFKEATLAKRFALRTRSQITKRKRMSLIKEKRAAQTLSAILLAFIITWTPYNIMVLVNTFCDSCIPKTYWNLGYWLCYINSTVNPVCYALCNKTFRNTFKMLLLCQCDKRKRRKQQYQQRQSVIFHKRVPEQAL

[10] = target: Muscarinic acetylcholine receptor M3 (Cavia porcellus) (UniProt Q8VH26); experiment: Agonist potency at muscarinic M3 receptor in guinea pig ileum; type: functional, tissue-based
In short: (§4)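 Isolated guinea pig tissue contractions, measured against arecaidine propargyl ester control curves. Agonists: cumulative dose-response curve after a 30 min wash, responses as % of the control maximum. Antagonists: 60 min incubation, then a new agonist curve. Parallel time-control tissues were run. Values expressed as pD2 (-log ED50) with intrinsic activity, or as pKb (-log Kb).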

[11] = target: T7, Muscarinic acetylcholine receptor M4 (Homo sapiens) (UniProt P08173); experiment: Antagonist affinity at muscarinic M4 receptor in guinea pig lung strips; type: functional; conditions: Cavia porcellus, target entry is the homologue from another species; in short: as §4
T7 sequence (whole entry): T1 sequence (P08173 whole entry)

[12] = target: T6, Muscarinic acetylcholine receptor M2 (Homo sapiens); experiment: Agonist potency at muscarinic M2 receptor in guinea pig atrium; type: functional, tissue-based; conditions: Cavia porcellus; Cardiac atrium; target entry is the homologue from another species
In short: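 Guinea pig left atria in PSS at 30 °C, paced by square-wave pulses (1 ms, 1 Hz, 5-10 V). Inotropic force recorded isometrically after 2 h equilibration, with cumulative dose-response curves to arecaidine propargyl ester as reference. Antagonists incubated 60 min after a 30 min wash, then the curve was repeated. Values given as pD2 with intrinsic activity, or as pKb.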

[13] = target: T7, Muscarinic acetylcholine receptor M4 (Homo sapiens); experiment: Agonist potency at muscarinic M4 receptor in guinea pig lung strips; type: functional; conditions: Cavia porcellus, target entry is the homologue from another species; in short: as §4

Sequence of Muscarinic acetylcholine receptor M3 (P20309 whole entry): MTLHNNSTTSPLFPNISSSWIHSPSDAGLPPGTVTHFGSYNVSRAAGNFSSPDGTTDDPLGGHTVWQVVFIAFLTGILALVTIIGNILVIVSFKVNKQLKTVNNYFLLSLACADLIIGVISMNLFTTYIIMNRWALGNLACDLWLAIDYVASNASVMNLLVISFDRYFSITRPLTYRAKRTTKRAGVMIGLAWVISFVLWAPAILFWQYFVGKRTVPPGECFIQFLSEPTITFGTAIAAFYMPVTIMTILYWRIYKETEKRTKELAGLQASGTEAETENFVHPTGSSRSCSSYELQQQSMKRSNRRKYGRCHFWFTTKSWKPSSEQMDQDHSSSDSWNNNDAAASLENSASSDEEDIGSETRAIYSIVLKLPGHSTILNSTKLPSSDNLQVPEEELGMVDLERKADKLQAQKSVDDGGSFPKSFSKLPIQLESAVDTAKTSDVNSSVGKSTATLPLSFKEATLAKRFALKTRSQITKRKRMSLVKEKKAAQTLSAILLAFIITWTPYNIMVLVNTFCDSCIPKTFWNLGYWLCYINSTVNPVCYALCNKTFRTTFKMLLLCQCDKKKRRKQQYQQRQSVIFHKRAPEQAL

| SMILES | Ki [1] | Ki [2] | Ki [3] | pD2 [4] | Ki [5] | Ki [6] | pKb [7] | Ratio [8] | Ratio [9] | -logKa [10] | Activity [10] | pD2 [10] | pKb [11] | -logKa [12] | Activity [12] | pD2 [12] | pD2 [13] |
| --- | --- | --- | --- | --- | --- | --- | --- | --- | --- | --- | --- | --- | --- | --- | --- | --- | --- |
| C[N+](C)(C)CC#CCOC(=O)Nc1ccc(Cl)cc1 | 2.4 µM | 9.12 µM | 3.24 µM | 6.33 | 3.8 µM | 1.95 µM | – | – | – | – | – | – | – | – | – | – | – |
| C[C@@H]1O[C@H]([C@@H]2CCC[N+]2(C)C)C[S@@+]1[O-] | 33.9 µM | 46.8 µM | 15.5 µM | – | 33.9 µM | 93.3 µM | < 5 | 58 | 1 | 4.59 | 0.54 | 4.62 | < 5 | 4.64 | 0.56 | 6.37 | – |
| C#CCOC(=O)C1=CCCN(C)C1 [ARECAIDINE PROPARGYL ESTER] | 0.851 µM | 0.977 µM | 0.0871 µM | 7.14 | 0.933 µM | 1.23 µM | – | – | – | – | 1 | 7.64 | – | – | 1 | 8.67 | 5.56 |
